pIC50, pKi: −log10 of the molar value. In brackets after ≈: the same amount, converted by molar mass.
What was measured:
HEK293 = assay: Inhibition of beta-amyloid peptide production in HEK293 cell line; assay type: functional, cell-based; details: Homo sapiens
[1] = Percent of unbound ligand in Beagle dog at 0.5 mg/kg, po; assay type: ADME, organism-based, Canis lupus familiaris; set-up: dose 0.5 mg/kg, route oral; details: in vivo
[2] = Clearance in Beagle dog at 0.5 mg/kg, po; assay type: ADME, organism-based, Canis lupus familiaris; set-up: dose 0.5 mg/kg, route oral; details: in vivo
How it was run: (§1)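 Beagle dogs were dosed in cassette format with up to nine other compounds. Doses were kept low to limit interactions: 0.25 mg/kg iv and 0.5 or 1.0 mg/kg po. Pharmacokinetic parameters were derived from these dosings.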

Canis familiaris [3] = assay: Volume of distribution in Beagle dog at 0.5 mg/kg, po; assay type: ADME, organism-based, Canis lupus familiaris; set-up: dose 0.5 mg/kg, route oral; details: in vivo; how it was run: as §1
[4] = Half life in Beagle dog at 0.5 mg/kg, po; assay type: ADME, organism-based, Canis lupus familiaris; set-up: dose 0.5 mg/kg, route oral; details: in vivo; how it was run: as §1
[5] = Cmax in Beagle dog at 0.5 mg/kg, po; assay type: ADME, organism-based, Canis lupus familiaris; set-up: dose 0.5 mg/kg, route oral; details: in vivo; how it was run: as §1
[6] = Oral bioavailability in Beagle dog at 0.5 mg/kg, po; assay type: ADME, organism-based, Canis lupus familiaris; details: in vivo; how it was run: as §1
[7] = Inhibition of gamma secretase mediated Notch1 signalling in NIH3T3 cells; assay type: functional, cell-based; details: Mus musculus
How it was run: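 NIH3T3 cells were grown in DMEM with 10% calf serum, penicillin/streptomycin, 2 mM L-glutamine and 1 mM pyruvate. They were transiently batch-transfected for 24 h with mouse Notch-1 ΔE, vector DNA and a CBF1-luciferase reporter (four tandem CBF1 binding elements). Cells were then replated in defined medium with 0.0125% BSA, treated with serial compound dilutions for 20 h, and read by luciferase luminescence.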

[8] = Clearance in Beagle dog at 1 mg/kg, po; assay type: ADME, organism-based, Canis lupus familiaris; set-up: dose 1 mg/kg, route oral; details: in vivo; how it was run: as §1
Canis familiaris [9] = assay: Volume of distribution in Beagle dog at 1 mg/kg, po; assay type: ADME, organism-based, Canis lupus familiaris; set-up: dose 1 mg/kg, route oral; details: in vivo; how it was run: as §1
[10] = Half life in Beagle dog at 1 mg/kg, po; assay type: ADME, organism-based, Canis lupus familiaris; set-up: dose 1 mg/kg, route oral; details: in vivo; how it was run: as §1
[11] = Cmax in Beagle dog at 1 mg/kg, po; assay type: ADME, organism-based, Canis lupus familiaris; set-up: dose 1 mg/kg, route oral; details: in vivo; how it was run: as §1
[12] = Oral bioavailability in Beagle dog at 1 mg/kg, po; assay type: ADME, organism-based, Canis lupus familiaris; details: in vivo
How it was run: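 Beagle dogs given compounds in cassette format with up to nine other compounds. Doses were kept low to limit interactions: 0.25 mg/kg iv, and 0.5 or 1.0 mg/kg po.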

[13] = Solubility at pH 7.4; assay type: physicochemical; details: buffer
Interstitial collagenase = biological target: T1, Interstitial collagenase (Homo sapiens, UniProt P03956); assay: Inhibition of MMP1
T1 sequence (P03956 whole entry): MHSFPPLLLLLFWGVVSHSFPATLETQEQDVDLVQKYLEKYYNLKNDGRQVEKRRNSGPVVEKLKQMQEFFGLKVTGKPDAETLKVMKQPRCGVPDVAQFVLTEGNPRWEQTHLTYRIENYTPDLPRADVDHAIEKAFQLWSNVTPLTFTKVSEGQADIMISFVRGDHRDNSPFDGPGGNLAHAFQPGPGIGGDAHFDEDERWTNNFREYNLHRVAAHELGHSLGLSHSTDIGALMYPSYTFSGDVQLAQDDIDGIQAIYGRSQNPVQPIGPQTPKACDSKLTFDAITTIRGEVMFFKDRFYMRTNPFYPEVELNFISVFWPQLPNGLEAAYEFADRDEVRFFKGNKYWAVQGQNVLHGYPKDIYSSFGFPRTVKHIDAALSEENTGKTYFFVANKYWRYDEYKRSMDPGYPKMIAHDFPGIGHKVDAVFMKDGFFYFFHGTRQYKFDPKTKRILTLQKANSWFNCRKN

[14] = biological target: 72 kDa type IV collagenase (Homo sapiens, UniProt P08253); assay: Inhibition of MMP2
Chain of 72 kDa type IV collagenase (P08253 whole entry): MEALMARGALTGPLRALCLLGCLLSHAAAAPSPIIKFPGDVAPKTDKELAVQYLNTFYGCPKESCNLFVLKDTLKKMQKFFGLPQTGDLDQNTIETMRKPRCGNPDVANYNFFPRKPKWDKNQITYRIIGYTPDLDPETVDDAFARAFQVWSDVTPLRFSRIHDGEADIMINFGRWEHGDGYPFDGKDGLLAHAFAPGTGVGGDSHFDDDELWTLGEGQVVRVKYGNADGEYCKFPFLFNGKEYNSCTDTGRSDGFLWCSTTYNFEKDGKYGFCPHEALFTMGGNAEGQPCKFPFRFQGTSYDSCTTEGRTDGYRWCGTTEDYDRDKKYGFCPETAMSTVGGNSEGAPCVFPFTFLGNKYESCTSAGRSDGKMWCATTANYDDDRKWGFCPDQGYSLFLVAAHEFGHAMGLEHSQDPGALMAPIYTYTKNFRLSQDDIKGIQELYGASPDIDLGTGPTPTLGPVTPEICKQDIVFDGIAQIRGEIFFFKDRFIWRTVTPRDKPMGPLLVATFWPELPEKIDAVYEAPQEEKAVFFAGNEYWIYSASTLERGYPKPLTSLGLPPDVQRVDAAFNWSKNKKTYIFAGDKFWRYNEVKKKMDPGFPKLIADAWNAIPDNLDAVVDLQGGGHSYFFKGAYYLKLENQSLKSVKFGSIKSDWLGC

Matrilysin = biological target: T2, Matrilysin (Homo sapiens, UniProt P09237); assay: Inhibition of MMP7
T2 sequence (P09237 whole entry): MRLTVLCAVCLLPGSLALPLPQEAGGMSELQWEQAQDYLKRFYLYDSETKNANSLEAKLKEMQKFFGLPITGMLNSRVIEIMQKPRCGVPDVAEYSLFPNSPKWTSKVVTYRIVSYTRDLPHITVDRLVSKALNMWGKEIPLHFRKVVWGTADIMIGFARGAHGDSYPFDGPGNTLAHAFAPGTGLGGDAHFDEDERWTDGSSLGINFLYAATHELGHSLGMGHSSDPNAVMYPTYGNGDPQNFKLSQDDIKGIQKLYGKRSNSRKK

[15] = biological target: Matrix metalloproteinase-9 (Homo sapiens, UniProt P14780); assay: Inhibition of MMP9
Chain of Matrix metalloproteinase-9 (P14780 whole entry): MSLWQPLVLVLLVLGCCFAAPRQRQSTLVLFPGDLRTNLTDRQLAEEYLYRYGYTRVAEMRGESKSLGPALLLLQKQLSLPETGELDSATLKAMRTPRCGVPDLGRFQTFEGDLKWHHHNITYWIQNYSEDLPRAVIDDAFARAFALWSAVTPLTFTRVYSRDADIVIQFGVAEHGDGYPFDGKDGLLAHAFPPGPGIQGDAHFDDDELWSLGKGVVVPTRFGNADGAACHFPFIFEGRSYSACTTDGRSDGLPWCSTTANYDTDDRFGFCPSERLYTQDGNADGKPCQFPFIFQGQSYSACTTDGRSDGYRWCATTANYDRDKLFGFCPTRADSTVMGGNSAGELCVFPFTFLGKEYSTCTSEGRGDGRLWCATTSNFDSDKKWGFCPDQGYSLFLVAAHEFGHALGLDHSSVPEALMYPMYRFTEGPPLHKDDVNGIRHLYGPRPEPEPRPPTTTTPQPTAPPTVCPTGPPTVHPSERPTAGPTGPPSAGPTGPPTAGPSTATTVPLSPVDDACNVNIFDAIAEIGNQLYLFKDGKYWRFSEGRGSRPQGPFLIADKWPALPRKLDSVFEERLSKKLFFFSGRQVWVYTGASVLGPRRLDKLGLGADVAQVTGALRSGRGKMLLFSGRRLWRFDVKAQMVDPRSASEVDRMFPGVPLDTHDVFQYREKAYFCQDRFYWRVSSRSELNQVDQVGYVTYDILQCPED

Stromelysin-2 = Stromelysin-2 (Homo sapiens, UniProt P09238); assay: Inhibition of MMP10
Chain of Stromelysin-2 (P09238 whole entry): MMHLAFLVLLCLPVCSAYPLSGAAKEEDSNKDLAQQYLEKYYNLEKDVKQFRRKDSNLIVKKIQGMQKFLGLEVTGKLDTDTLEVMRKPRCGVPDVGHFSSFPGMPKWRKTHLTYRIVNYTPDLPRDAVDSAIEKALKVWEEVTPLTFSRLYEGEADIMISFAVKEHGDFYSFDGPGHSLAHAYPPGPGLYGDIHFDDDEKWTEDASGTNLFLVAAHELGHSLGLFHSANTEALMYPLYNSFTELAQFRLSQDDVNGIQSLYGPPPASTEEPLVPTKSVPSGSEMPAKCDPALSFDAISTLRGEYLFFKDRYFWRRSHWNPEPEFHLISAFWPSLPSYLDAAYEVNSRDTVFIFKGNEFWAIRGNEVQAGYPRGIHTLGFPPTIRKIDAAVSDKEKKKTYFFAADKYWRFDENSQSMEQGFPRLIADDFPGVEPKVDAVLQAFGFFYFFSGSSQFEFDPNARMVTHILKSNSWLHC

Collagenase 3 = Collagenase 3 (Homo sapiens, UniProt P45452); assay: Inhibition of MMP13
[16] = biological target: Matrix metalloproteinase-14 (Homo sapiens, UniProt P50281); assay: Inhibition of MMP14
[17] = biological target: Disintegrin and metalloproteinase domain-containing protein 17 (Homo sapiens, UniProt P78536)
Chain of Disintegrin and metalloproteinase domain-containing protein 17 (P78536 whole entry, the tested form may be a part): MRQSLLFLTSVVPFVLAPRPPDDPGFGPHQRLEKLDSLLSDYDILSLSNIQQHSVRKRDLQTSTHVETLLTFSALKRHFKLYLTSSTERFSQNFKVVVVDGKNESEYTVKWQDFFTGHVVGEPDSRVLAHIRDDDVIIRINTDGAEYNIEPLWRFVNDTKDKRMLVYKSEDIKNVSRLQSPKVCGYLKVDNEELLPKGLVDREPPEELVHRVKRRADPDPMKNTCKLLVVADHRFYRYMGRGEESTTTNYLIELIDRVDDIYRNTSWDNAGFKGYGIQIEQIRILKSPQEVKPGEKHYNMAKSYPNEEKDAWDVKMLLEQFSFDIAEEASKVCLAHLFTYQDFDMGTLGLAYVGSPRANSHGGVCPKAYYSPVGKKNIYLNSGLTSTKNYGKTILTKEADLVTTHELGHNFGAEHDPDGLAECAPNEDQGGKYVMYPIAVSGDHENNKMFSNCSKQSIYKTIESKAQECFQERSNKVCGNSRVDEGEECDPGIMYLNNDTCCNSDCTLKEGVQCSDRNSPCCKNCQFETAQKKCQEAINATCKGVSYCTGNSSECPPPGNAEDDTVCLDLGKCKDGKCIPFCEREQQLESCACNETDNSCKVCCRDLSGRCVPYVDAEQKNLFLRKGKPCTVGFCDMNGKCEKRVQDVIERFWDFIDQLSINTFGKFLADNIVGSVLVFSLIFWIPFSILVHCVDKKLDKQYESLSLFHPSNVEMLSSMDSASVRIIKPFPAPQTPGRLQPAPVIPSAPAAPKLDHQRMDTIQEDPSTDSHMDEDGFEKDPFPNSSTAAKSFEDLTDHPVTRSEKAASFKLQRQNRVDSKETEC

Structure (SMILES) | pIC50 (HEK293) | also measured
CCC[C@H](C(=O)NNC(=O)[C@H](CC(C)C)[C@@H]1CCNC1=O)[C@@H](CC(C)C)C(=O)N[C@H]1CCCCN(Cc2cccc(Oc3ccccc3)c2)C1=O | < 5.00 | –
CCCC(C(=O)NO)C(CC(C)C)C(=O)N[C@H]1CCCCN(Cc2cccc(-c3ccccc3-c3cccc4ccccc34)c2)C1=O (single isomer, unassigned) | 6.60 | –
CCC[C@H](C(=O)NN)[C@@H](CC(C)C)C(=O)N[C@H]1CCCCN(Cc2cccc(Oc3ccccc3)c2)C1=O | 5.80 | –
CCCC(C(=O)NO)C(CC(C)C)C(=O)N[C@H]1CCCCN(Cc2cccc(-c3ccc(C(F)(F)F)cc3)c2)C1=O (single isomer, unassigned) | 6.64 | –
CCC[C@H](C(N)=O)[C@@H](CC(C)C)C(=O)N[C@H]1CCCCN(Cc2cncc(-c3ccc(F)c(Cl)c3)c2)C1=O | 8.40 | –
CCCC(C(=O)NO)C(CC(C)C)C(=O)N[C@H]1CCCCN(Cc2cccc(-c3ccc(F)cc3)c2)C1=O (single isomer, unassigned) | 6.33 | –
CCC[C@@H](CC(=O)NNC(=O)[C@@H](CCC)[C@@H](CC(C)C)C(=O)N[C@H]1CCCCN(Cc2cccc(Oc3ccccc3)c2)C1=O)C(=O)NO | < 5.00 | –
CCC[C@H](C(=O)NNC(=O)[C@@H](CC(N)=O)CC(C)C)[C@@H](CC(C)C)C(=O)N[C@H]1CCCCN(Cc2cccc(Oc3ccccc3)c2)C1=O | < 5.00 | –
CCCC(C(=O)NO)C(CC(C)C)C(=O)N[C@H]1CCCCN(Cc2cccc(-c3ccc(F)c(Cl)c3)c2)C1=O (single isomer, unassigned) | 7.00 | –
CCCC(C(=O)NO)C(CC(C)C)C(=O)N[C@H]1CCCCN(Cc2cccc(-c3ccc(Cl)cc3Cl)c2)C1=O (single isomer, unassigned) | 6.46 | –
CCC[C@H](C(=O)NOC)[C@@H](CC(C)C)C(=O)N[C@H]1CCCCN(Cc2cccc(Oc3ccccc3)c2)C1=O | 5.30 | –
CCC[C@H](C(N)=O)[C@@H](CC(C)C)C(=O)N[C@H]1CCCCN(Cc2cccc(Nc3ccccc3)c2)C1=O | – | fraction unbound [1]: 0.015; CL/F [2]: 10 mL/min/kg; Vss (Canis familiaris [3]): 0.4 L/kg; half-life [4]: 1 h; Cmax [5]: 17 nM; bioavailability [6]: 3%; pIC50 [7]: 7.19
CCCC(C(N)=O)C(CC(C)C)C(=O)N[C@H]1CCCCN(Cc2cccc(-c3cccc(OC)c3)c2)C1=O (single isomer, unassigned) | 6.82 | –
CCC[C@H](C(N)=O)[C@@H](CC(C)C)C(=O)N[C@H]1CCCCN(Cc2cncc(-c3ccccn3)c2)C1=O | 5.06 | –
CCCC(C(N)=O)C(CC(C)C)C(=O)N[C@H]1CCCCN(Cc2cccc(-c3ccccc3OC)c2)C1=O (single isomer, unassigned) | 7.52 | –
CCC[C@H](C(=O)OC)[C@@H](CC(C)C)C(=O)N[C@H]1CCCCN(Cc2cccc(Oc3ccccc3)c2)C1=O | 5.22 | –
CCC[C@H](C(=O)N(C)OC)[C@@H](CC(C)C)C(=O)N[C@H]1CCCCN(Cc2cccc(Oc3ccccc3)c2)C1=O | 5.30 | –
CCCC(C(=O)NO)C(CC(C)C)C(=O)N[C@H]1CCCCN(Cc2cccc(-c3ccccc3OC)c2)C1=O (single isomer, unassigned) | 6.52 | –
CCC[C@H](C(=O)O)[C@@H](CC(C)C)C(=O)N[C@H]1CCCCN(Cc2cccc(Oc3ccccc3)c2)C1=O | < 5.52 | –
CCC[C@H](C(=O)NC)[C@@H](CC(C)C)C(=O)N[C@H]1CCCCN(Cc2cccc(Oc3ccccc3)c2)C1=O | 5.30 | –
CCCC(C(N)=O)C(CC(C)C)C(=O)N[C@H]1CCCCN(Cc2cccc(-c3ccc(Cl)cc3Cl)c2)C1=O (single isomer, unassigned) | 7.85 | –

Structure (SMILES) | pIC50 (HEK293) | also measured
CCCC(C(N)=O)C(CC(C)C)C(=O)N[C@H]1CCCCN(Cc2cccc(-c3ccc(OC)cc3)c2)C1=O (single isomer, unassigned) | 8.10 | –
CCCC(C(=O)NO)C(CC(C)C)C(=O)N[C@H]1CCCCN(Cc2cccc(-c3cccc(OC)c3)c2)C1=O (single isomer, unassigned) | 6.22 | –
CCCC(C(=O)NO)C(CC(C)C)C(=O)N[C@H]1CCCCN(Cc2cccc(-c3ccc(OC)cc3)c2)C1=O (single isomer, unassigned) | 6.33 | –
CCC[C@H](C(=O)NNC(=O)[C@@H](CCC)[C@@H](CC(C)C)C(=O)N[C@H]1CCCCN(Cc2cccc(Oc3ccccc3)c2)C1=O)[C@@H](CC(C)C)C(N)=O | 6.65 | –
CCCC(C(N)=O)C(CC(C)C)C(=O)N[C@H]1CCCCN(Cc2cccc(-c3ccc(F)cc3)c2)C1=O (single isomer, unassigned) | 6.72 | –
CCCC(C(N)=O)C(CC(C)C)C(=O)N[C@H]1CCCCN(Cc2ccc(-c3ccc(C(F)(F)F)cc3)cc2)C1=O (single isomer, unassigned) | 7.05 | –
CCC[C@H](C(N)=O)[C@@H](CC(C)C)C(=O)N[C@H]1CCCCN(Cc2cncc(-c3cccnc3)c2)C1=O | 5.66 | –
CCC[C@H](C(N)=O)[C@@H](CC(C)C)C(=O)N[C@H]1CCCCN(Cc2cncc(-c3ccc(OC)cc3)c2)C1=O | 7.49 | –
CCC[C@H](C(N)=O)[C@@H](CC(C)C)C(=O)N[C@H]1CCCCN(Cc2cncc(-c3ccc(C(F)(F)F)cc3)c2)C1=O | 7.77 | –
CCCC(C(N)=O)C(CC(C)C)C(=O)N[C@H]1CCCCN(Cc2cccc(-c3ccc(C(F)(F)F)cc3)c2)C1=O (single isomer, unassigned) | 8.00 | –
CCCC(C(=O)NO)C(CC(C)C)C(=O)N[C@H]1CCCCN(Cc2cccc(-c3cccc(F)c3)c2)C1=O (single isomer, unassigned) | 6.74 | –
CCCC(C(=O)NO)C(CC(C)C)C(=O)N[C@H]1CCCCN(Cc2cccc(-c3ccc(C)cc3)c2)C1=O (single isomer, unassigned) | 6.59 | –
CCCC(C(N)=O)C(CC(C)C)C(=O)N[C@H]1CCCCN(Cc2cccc(-c3cccc(F)c3)c2)C1=O (single isomer, unassigned) | 6.52 | –
CCCC(C(N)=O)C(CC(C)C)C(=O)N[C@H]1CCCCN(Cc2cccc(-c3ccc(F)c(Cl)c3)c2)C1=O (single isomer, unassigned) | 7.77 | CL/F [8]: 6.67 mL/min/kg; Vss (Canis familiaris [9]): 0.8 L/kg; half-life [10]: 1.3 h; Cmax [11]: 116 nM; bioavailability [12]: 25%; pIC50 [7]: 7.74; solubility [13]: 0.1 µg/mL (≈ 0.184 µM)
CCC[C@H](C(N)=O)[C@@H](CC(C)C)C(=O)N[C@H]1CCCCN(Cc2cccc(Oc3ccccc3)c2)C1=O | 7.30 | fraction unbound [1]: 0.004; CL/F [2]: 31.7 mL/min/kg; Vss (Canis familiaris [3]): 1.3 L/kg; half-life [4]: 0.5 h; Cmax [5]: 25 nM; bioavailability [6]: 8%; pIC50 [7]: 7.09; solubility [13]: 1 µg/mL (≈ 1.97 µM)
CCC[C@H](C(=O)NO)[C@@H](CC(C)C)C(=O)N[C@H]1CCCCN(Cc2cccc(Oc3ccccc3)c2)C1=O | 6.30 | pKi (Interstitial collagenase): 7.68; pKi [14]: 8.15; pKi (Matrilysin): 6.18; pKi [15]: 8.30; pKi (Stromelysin-2): 6.72; pKi (Collagenase 3): 8.00; pKi [16]: 5.92; pKi [17]: 8.40
CCC[C@H](C(=O)NO)[C@@H](CC(C)C)C(=O)N[C@H]1CCCCN(Cc2cccc(I)c2)C1=O | 5.52 | –
CCCC(C(=O)NO)C(CC(C)C)C(=O)N[C@H]1CCCCN(Cc2cccc(-c3cccc(NC(C)=O)c3)c2)C1=O (single isomer, unassigned) | < 5.00 | –
CCCC(C(=O)NO)C(CC(C)C)C(=O)N[C@H]1CCCCN(Cc2cccc(-c3cccc(C)c3)c2)C1=O (single isomer, unassigned) | 6.29 | –
CCCC(C(N)=O)C(CC(C)C)C(=O)N[C@H]1CCCCN(Cc2cccc(-c3ccc(C)cc3)c2)C1=O (single isomer, unassigned) | 7.40 | –
